Experimental data as given in ChEMBL document CHEMBL1649400, “Synthesis and antitumor activity of ureas containing pyrimidinyl group” (Eur J Med Chem, 2011).

What was measured:
Assay type in all cases: functional, cell-based
[1] = Cytotoxicity against human CNE2 cells after 3 days by MTT assay; conditions: CNE-2, 72 h
In short: (§1)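 Cells grown in RPMI 1640 with 10% fetal calf serum were plated from suspension and held 12 h at 37 °C, 5% CO2. Test sample was then added and cells were cultured 3 days at 37 °C. MTT was added for 4 h at 37 °C, supernatant removed, formazan dissolved in DMSO, absorbance read at 570 nm. IC50 = concentration giving 50% growth inhibition versus untreated control.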

[2] = tested on: KB; experiment: Cytotoxicity against human KB cells after 3 days by MTT assay; conditions: 72 h; in short: as §1
[3] = tested on: MCF7; experiment: Cytotoxicity against human MCF7 cells after 3 days by MTT assay; conditions: MCF7, 72 h; in short: as §1
[4] = tested on: MGC-803; experiment: Cytotoxicity against human MGC803 cells after 3 days by MTT assay; conditions: MGC-803, 72 h; in short: as §1

COc1ccc(NC(=O)Nc2ccc(Cl)cc2)cc1
IC50 [1]: > 50 µM
IC50 [2]: > 50 µM
IC50 [3]: > 50 µM

Cc1cc(C)nc(Oc2ccc(NC(=O)Nc3ccccc3)cc2)n1
IC50 [2]: > 50 µM

Cc1cc(C)nc(Oc2ccc(NC(=O)Nc3ccc(OC(F)(F)F)cc3)cc2)n1
IC50 [1]: 30.8 µM
IC50 [2]: 28.9 µM
IC50 [3]: > 50 µM
IC50 [4]: > 50 µM

Cc1cc(C)nc(Oc2ccc(NC(=O)Nc3ccc(Cl)cc3)cc2)n1
IC50 [1]: 20.4 µM
IC50 [2]: 25.4 µM
IC50 [3]: > 50 µM
IC50 [4]: > 50 µM

Cc1cc(C)nc(Sc2ccc(NC(=O)Nc3ccc(Cl)cc3Cl)cc2)n1
IC50 [1]: 23.2 µM
IC50 [2]: 15.5 µM
IC50 [3]: > 50 µM
IC50 [4]: > 50 µM

Cc1cc(C)nc(Oc2ccc(NC(=O)Nc3ccc(Cl)cc3Cl)cc2)n1
IC50 [1]: 38.9 µM
IC50 [2]: 31.8 µM
IC50 [3]: 47.8 µM
IC50 [4]: 35.4 µM

Cc1cc(C)nc(Sc2ccc(NC(=O)Nc3ccc(F)cc3)cc2)n1
IC50 [1]: 34.1 µM
IC50 [2]: 32.1 µM
IC50 [3]: > 50 µM
IC50 [4]: > 50 µM

Cc1cc(C)nc(Sc2ccc(NC(=O)Nc3ccc(Cl)cc3)cc2)n1
IC50 [1]: 13.5 µM
IC50 [2]: 10.2 µM
IC50 [3]: 35.3 µM
IC50 [4]: 26.1 µM

COc1ccc(NC(=O)Nc2ccc(Cl)cc2Cl)cc1
IC50 [1]: > 50 µM
IC50 [2]: > 50 µM
IC50 [3]: > 50 µM
IC50 [4]: > 50 µM

O=c1[nH]cc(F)c(=O)[nH]1 [FLUOROURACIL]
IC50 [1]: 13.1 µM
IC50 [2]: 11.9 µM
IC50 [3]: 15.2 µM
IC50 [4]: 12.6 µM

Cc1cc(C)nc(Sc2ccc(NC(=O)Nc3ccc(OC(F)(F)F)cc3)cc2)n1
IC50 [1]: 22.8 µM
IC50 [2]: 20 µM
IC50 [3]: 41.7 µM
IC50 [4]: 13.8 µM

Cc1cccc(NC(=O)Nc2ccc(Oc3nc(C)cc(C)n3)cc2)c1
IC50 [2]: > 50 µM

Cc1cc(C)nc(Oc2ccc(NC(=O)Nc3ccc(F)cc3)cc2)n1
IC50 [1]: 46.9 µM
IC50 [2]: 48.4 µM
IC50 [3]: > 50 µM
IC50 [4]: > 50 µM

Cc1cc(C)nc(Sc2ccc(NC(=O)Nc3ccccc3)cc2)n1
IC50 [1]: 22 µM
IC50 [2]: 25.7 µM
IC50 [3]: > 50 µM
IC50 [4]: 40.1 µM

Cc1cccc(NC(=O)Nc2ccc(Sc3nc(C)cc(C)n3)cc2)c1
IC50 [1]: > 50 µM
IC50 [2]: 47.8 µM
IC50 [3]: 37 µM
IC50 [4]: 25.3 µM
